Experimental data from ChEMBL document CHEMBL4339197, “Discovery of Imidazo[1,2-a]pyrazines and Pyrazolo[1,5-c]pyrimidines as TARP γ-8 Selective AMPAR Negative Modulators” (ACS Med Chem Lett, 2019).
Converted amounts (≈) assume the structure as drawn. Blank lines part the entries; values can stand above or below the compound they belong to. The source made the active and inactive calls. No cut-off for these calls is given here.

Key:
Mus musculus [1] = test: Ex vivo receptor occupancy at TARPgamma8 in mouse assessed as reduction in [3H]JNJ-56022486 receptor labeling at 10 mg/kg, po measured after 1 hr by autoradiography; format: functional
In short: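 Mice given a single 10 mg/kg p.o. dose and sampled over time (n = 3 per time point, ±SEM). GluA/γ-8 receptor occupancy in hippocampus measured by ex vivo autoradiography with [3H]JNJ-56022486 radiotracer. Plasma and brain exposures also measured.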

Mus musculus [2] = test: Ex vivo receptor occupancy at TARPgamma8 in po dosed mouse assessed as reduction in [3H]JNJ-56022486 receptor labeling by autoradiography; format: functional
In short: (§1)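 Occupancy measured by ex vivo autoradiography with [3H]JNJ-56022486. ED50 from a Hill fit of occupancy versus dose. Brain and plasma EC50 from fitting occupancy against exposure.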

Mus musculus [3] = test: Ex vivo receptor occupancy at TARPgamma8 in po dosed mouse assessed as plasma concentration causing 50% reduction in [3H]JNJ-56022486 receptor labeling by autoradiography; format: functional, organism-based; in short: as §1
Mus musculus [4] = test: Anticonvulsant activity in po dosed albino CF1 mouse model of 60-Hz corneal stimulation induced kindling model assessed as decrease of seizure score treated for 1 hr prior to 60-Hz corneal stimulation and measured after 1 hr
Mus musculus [5] = test: Anticonvulsant activity in albino CF1 mouse model of 60-Hz corneal stimulation induced kindling model assessed as decrease in seizure score at 5 mg/kg/day measured 1 hr post last dose; format: functional, organism-based
In short: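 Mouse corneal kindling model; once-daily oral dosing at 5 mg/kg/day for 5 days, seizure challenge 1 h after dosing. Rotarod test given immediately before challenge. Read-out is the fraction of animals protected (Racine score 3 or lower). N = 12-14 animals per cohort.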

[6] = target: GRIA1/CACNG8 (Homo sapiens); test: Negative allosteric modulation of recombinant human GluA1 flop isoform/TARPgamma8 expressed in HEK293 cells assessed as inhibition of glutamate-induced calcium flux at 100 uM by calcium 5/6 dye based FLIPR assay
[7] = Apparent permeability across apical to basolateral side in MDCK-MDR1 cells at 5 uM measured after 60 mins by LC-MS/MS analysis; format: ADME, cell-based, Canis lupus familiaris; details: dog
[8] = Efflux ratio of apparent permeability across basolateral to apical side over apical to basolateral side in MDCK-MDR1 cells at 5 uM measured after 60 mins by LC-MS/MS analysis; format: ADME, cell-based, Canis lupus familiaris; details: dog
In short: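 Bidirectional permeability; efflux reported as the ratio of B-to-A over A-to-B apparent permeability.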

[9] = Extraction ratio in human liver microsomes at 1 uM measured after 60 mins by LC-MS/MS analysis; format: ADME, Microsome; details: read-out: ERH
In short: (§2)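 Metabolic stability in human and rat liver microsomes at 1 µM compound; reported as extraction ratio.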

[10] = Extraction ratio in rat liver microsomes at 1 uM measured after 60 mins by LC-MS/MS analysis; format: ADME, Microsome; details: read-out: ERH; in short: as §2
GRIA1/CACNG8 = GRIA1/CACNG8 (Homo sapiens, UniProt P42261+Q8WXS5); test: Negative allosteric modulation of recombinant human GluA1 flop isoform/TARPgamma8 expressed in HEK293 cells assessed as inhibition of glutamate-induced calcium flux by calcium 5/6 dye based FLIPR assay; format: cell-based
Sequence of GRIA1/CACNG8 (P42261 whole entry, the tested form may be a part, canonical isoform): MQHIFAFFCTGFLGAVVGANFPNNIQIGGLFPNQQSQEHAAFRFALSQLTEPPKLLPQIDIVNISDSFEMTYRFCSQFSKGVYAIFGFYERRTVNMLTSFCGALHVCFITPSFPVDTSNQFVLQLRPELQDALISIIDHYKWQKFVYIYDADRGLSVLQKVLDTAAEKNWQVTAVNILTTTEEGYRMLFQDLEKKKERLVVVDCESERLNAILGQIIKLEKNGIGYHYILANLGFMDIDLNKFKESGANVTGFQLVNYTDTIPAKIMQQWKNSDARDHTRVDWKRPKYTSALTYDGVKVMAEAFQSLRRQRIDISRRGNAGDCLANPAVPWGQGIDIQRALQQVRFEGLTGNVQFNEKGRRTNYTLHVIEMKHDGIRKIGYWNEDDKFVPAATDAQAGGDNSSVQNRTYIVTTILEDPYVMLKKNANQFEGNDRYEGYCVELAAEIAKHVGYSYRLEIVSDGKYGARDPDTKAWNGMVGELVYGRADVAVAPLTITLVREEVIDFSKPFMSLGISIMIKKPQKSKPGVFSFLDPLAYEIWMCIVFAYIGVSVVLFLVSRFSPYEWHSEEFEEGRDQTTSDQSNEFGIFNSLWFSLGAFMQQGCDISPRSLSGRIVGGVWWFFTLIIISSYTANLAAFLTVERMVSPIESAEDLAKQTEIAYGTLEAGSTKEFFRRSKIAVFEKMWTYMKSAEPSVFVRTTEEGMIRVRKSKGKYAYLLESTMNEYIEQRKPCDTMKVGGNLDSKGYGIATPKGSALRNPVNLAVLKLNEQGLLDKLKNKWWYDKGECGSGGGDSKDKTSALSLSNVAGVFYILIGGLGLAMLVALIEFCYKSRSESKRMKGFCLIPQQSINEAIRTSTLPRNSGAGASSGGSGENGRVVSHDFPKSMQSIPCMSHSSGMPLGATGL
Sequence of GRIA1/CACNG8 (Q8WXS5 whole entry, the tested form may be a part, canonical isoform): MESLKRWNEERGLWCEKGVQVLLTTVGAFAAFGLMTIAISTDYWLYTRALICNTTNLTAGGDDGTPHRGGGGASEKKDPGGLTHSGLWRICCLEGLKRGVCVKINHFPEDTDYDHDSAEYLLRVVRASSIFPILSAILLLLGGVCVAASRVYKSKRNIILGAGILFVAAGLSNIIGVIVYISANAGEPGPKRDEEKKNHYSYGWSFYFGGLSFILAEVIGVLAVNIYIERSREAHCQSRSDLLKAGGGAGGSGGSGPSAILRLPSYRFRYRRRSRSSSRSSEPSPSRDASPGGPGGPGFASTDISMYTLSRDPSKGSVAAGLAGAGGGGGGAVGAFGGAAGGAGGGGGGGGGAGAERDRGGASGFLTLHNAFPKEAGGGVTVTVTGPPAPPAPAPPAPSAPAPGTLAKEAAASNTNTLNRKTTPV
In short: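 FLIPR assay of glutamate-induced Ca2+ flux in HEK-293 cells expressing a human GluA1o-γ-8 fusion construct. At least three assays each run in triplicate; mean pIC50 with standard deviation.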

GRIA1/CACNG2 [11] = target: T1, GRIA1/CACNG2 (Homo sapiens, UniProt P42261+Q9Y698); test: Negative allosteric modulation of recombinant human GluA1 flop isoform/TARPgamma2 expressed in HEK293 cells assessed as inhibition of glutamate-induced calcium flux by calcium 5/6 dye based FLIPR assay; format: cell-based
T1 sequence (P42261 whole entry, canonical isoform): as the sequence (P42261 whole entry, the tested form may be a part, canonical isoform) above
T1 sequence (Q9Y698 whole entry, canonical isoform): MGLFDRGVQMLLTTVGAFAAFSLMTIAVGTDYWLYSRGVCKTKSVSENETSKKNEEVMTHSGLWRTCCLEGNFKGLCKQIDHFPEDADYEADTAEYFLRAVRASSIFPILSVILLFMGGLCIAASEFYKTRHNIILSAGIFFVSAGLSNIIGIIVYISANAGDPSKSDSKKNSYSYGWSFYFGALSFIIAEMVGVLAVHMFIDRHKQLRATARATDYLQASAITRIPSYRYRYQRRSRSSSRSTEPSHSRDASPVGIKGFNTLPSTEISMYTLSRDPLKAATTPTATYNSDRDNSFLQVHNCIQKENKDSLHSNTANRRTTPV
In short: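 FLIPR Ca2+ flux assay in HEK-293 cells transiently expressing human GluA1o co-transfected with γ-2; glutamate-induced response; reported as pIC50.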

Cytochrome P450 2C9 = Cytochrome P450 2C9 (Homo sapiens, UniProt P11712); test: Inhibition of CYP2C9 in human liver microsomes using diclofenac as substrate measured after 15 mins in presence of NADPH by LC-MS/MS analysis; format: ADME
Sequence of Cytochrome P450 2C9 (P11712 whole entry): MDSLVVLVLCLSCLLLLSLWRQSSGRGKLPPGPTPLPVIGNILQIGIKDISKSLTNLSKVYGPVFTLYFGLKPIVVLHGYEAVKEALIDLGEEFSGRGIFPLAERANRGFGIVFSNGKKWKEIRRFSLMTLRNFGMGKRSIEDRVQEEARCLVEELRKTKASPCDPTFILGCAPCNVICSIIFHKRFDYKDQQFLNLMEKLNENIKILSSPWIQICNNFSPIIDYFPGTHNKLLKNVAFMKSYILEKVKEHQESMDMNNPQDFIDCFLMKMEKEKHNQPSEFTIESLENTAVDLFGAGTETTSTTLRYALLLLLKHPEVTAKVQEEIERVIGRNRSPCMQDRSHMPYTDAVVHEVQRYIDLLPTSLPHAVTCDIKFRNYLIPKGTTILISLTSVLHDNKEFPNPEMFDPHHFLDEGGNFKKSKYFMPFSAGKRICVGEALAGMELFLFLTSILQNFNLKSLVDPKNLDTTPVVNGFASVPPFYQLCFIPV

[12] = target: T2, Voltage-dependent calcium channel gamma-8 subunit (Rattus norvegicus) (UniProt Q8VHW5); test: Negative allosteric modulation of TARPgamma8 in rat hippocampal neurons assessed as inhibition of glutamate-induced current at 10 uM at -60 mV holding potential by patch-clamp electrophysiology method
T2 sequence (whole entry): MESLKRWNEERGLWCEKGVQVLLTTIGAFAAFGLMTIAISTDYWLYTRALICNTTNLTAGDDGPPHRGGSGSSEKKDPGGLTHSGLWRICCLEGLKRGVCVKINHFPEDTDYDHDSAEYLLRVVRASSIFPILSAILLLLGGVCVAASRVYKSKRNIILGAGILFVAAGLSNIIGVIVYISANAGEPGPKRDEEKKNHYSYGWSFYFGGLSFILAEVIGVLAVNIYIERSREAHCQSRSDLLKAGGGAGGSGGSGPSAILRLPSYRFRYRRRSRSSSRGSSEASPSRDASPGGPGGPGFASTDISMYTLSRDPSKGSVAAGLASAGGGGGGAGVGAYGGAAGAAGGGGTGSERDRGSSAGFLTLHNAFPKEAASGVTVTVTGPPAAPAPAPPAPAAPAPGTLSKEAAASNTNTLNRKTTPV

[13] = target: T2, Voltage-dependent calcium channel gamma-8 subunit (Rattus norvegicus); test: Negative allosteric modulation of TARPgamma8 in rat hippocampal neurons assessed as inhibition of glutamate-induced current at 10 uM at -60 mV holding potential measured at 5 secs interval for 50 to 60 secs by patch-clamp electrophysiology method relative to control
GRIA1/CACNG2 [14] = target: T1, GRIA1/CACNG2; test: Negative allosteric modulation of recombinant human GluA1 flop isoform/TARPgamma2 expressed in HEK293 cells assessed as inhibition of glutamate-induced calcium flux at 100 uM by calcium 5/6 dye based FLIPR assay; format: cell-based; details: hek293, 100 µM
In short: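 Counterscreen of FLIPR Ca2+ flux in HEK-293 cells co-transfected with human GluA1o and γ-2, tested up to 100 µM.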

[15] = target: T3, Voltage-dependent calcium channel gamma-2 subunit (Rattus norvegicus, UniProt Q71RJ2); test: Negative allosteric modulation of TARPgamma2 in rat cerebellar purkinje neurons assessed as inhibition of glutamate-induced current at 10 uM at -60 mV holding potential measured at 5 secs interval for 50 to 60 secs by patch-clamp electrophysiology method
T3 sequence (Q71RJ2 whole entry): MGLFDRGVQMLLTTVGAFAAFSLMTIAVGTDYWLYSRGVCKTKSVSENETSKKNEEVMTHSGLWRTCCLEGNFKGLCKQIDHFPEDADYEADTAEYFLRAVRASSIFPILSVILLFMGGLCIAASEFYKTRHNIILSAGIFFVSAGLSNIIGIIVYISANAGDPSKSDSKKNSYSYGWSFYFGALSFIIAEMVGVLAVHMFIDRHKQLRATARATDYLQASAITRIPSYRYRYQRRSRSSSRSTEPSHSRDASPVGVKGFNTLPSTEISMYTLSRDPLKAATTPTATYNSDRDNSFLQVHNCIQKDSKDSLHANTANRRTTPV

Structure (SMILES): O=C1Cc2cc(-c3c(-c4ccc(F)cc4)nn4c(N5CCC(O)CC5)nccc34)ccc2N1
Occ (Mus musculus [1]): > 90%
ED50 (Mus musculus [2]): 2.9 mg/kg
EC50 (Mus musculus [3]): 0.362 µg/mL (≈ 0.816 µM)
ED50 (Mus musculus [4]): 1.3 mg/kg
Activity (Mus musculus [5]): Active

Structure (SMILES): O=C1Cc2cc(-c3c(-c4ccc(F)cc4)nn4c(N5CCOCC5)nccc34)ccc2N1
IC50 ([6]; read-out: pIC50 (converted)): 0.501 nM

Structure (SMILES): Oc1ccc(-c2c(-c3ccc(Cl)cc3)nc3c(N4CCOCC4)nccn23)cc1
IC50 ([6]; read-out: pIC50 (converted)): 10 nM

Structure (SMILES): CC(=O)Nc1ccc(-c2c(-c3ccc(F)cc3)nc3c(N4CCOCC4)nccn23)cc1
IC50 ([6]; read-out: pIC50 (converted)): > 10000 nM

Structure (SMILES): Oc1ccc(-n2c(-c3ccc(F)cc3)nc3ccccc32)cc1
IC50 (GRIA1/CACNG8): 200 nM
IC50 (GRIA1/CACNG2 [11]): 1260 nM

Structure (SMILES): Nc1ccc(-c2c(-c3ccc(F)cc3)nc3c(N4CCOCC4)nccn23)cc1
IC50 ([6]; read-out: pIC50 (converted)): 63.1 nM

Structure (SMILES): O=C1Cc2cc(-c3c(-c4ccc(F)cc4)nn4c(N5CCC(F)CC5)nccc34)ccc2N1
Papp A→B at 1 h, 5 µM [7]: 1.2 ×10⁻⁶ cm/s
IC50 ([6]; read-out: pIC50 (converted)): 5.01 nM
hepatic extraction ratio at 1 h, 1 µM [9]: 0.6
hepatic extraction ratio at 1 h, 1 µM [10]: 0.6

Structure (SMILES): Fc1ccc(-c2nc3c(N4CCOCC4)nccn3c2-c2ccc3[nH]ncc3c2)cc1
IC50 (Cytochrome P450 2C9): 500 nM
IC50 ([6]; read-out: pIC50 (converted)): 0.631 nM

Structure (SMILES): Oc1ccc(-c2c(-c3ccc(F)cc3)nc3c(N4CCOCC4)nccn23)cc1
IC50 ([6]; read-out: pIC50 (converted)): 12.6 nM

Structure (SMILES): O=C1CN(c2nccc3c(-c4ccc5c(c4)CC(=O)N5)c(-c4ccc(F)cc4)nn23)CCN1
IC50 ([6]; read-out: pIC50 (converted)): 5.01 nM

Structure (SMILES): COc1ccc(-c2c(-c3ccc(F)cc3)nc3c(N4CCOCC4)nccn23)cc1
IC50 ([6]; read-out: pIC50 (converted)): 501 nM

Structure (SMILES): COCCn1cc(-c2c(-c3ccc(Cl)cc3)nc3c(N4CCOCC4)nccn23)cn1
IC50 (GRIA1/CACNG8): 126 nM
IC50 (GRIA1/CACNG2 [11]): > 10000 nM
inhibition [12]: Dose-dependent effect
inhibition [13]: 50%
inhibition (INH) (GRIA1/CACNG2 [14]): Not Active
inhibition (INH) [15]: Not Active

The next lines start with the values.

IC50 ([6]; read-out: pIC50 (converted)): 0.398 nM
Structure (SMILES): CC(=O)N1CCN(c2nccn3c(-c4ccc5c(c4)CC(=O)N5)c(-c4ccc(F)cc4)nc23)CC1

Papp A→B at 1 h, 5 µM [7]: 2.1 ×10⁻⁶ cm/s
IC50 ([6]; read-out: pIC50 (converted)): 0.251 nM
efflux ratio at 1 h, 5 µM [8]: 34
hepatic extraction ratio at 1 h, 1 µM [9]: 0.6
hepatic extraction ratio at 1 h, 1 µM [10]: 0.5
Structure (SMILES): CC(=O)N1CCN(c2nccc3c(-c4ccc5c(c4)CC(=O)N5)c(-c4ccc(F)cc4)nn23)CC1

IC50 ([6]; read-out: pIC50 (converted)): 0.501 nM
Structure (SMILES): O=C1CN(c2nccn3c(-c4ccc5c(c4)CC(=O)N5)c(-c4ccc(F)cc4)nc23)CCN1

IC50 ([6]; read-out: pIC50 (converted)): 0.398 nM
Structure (SMILES): O=C1Cc2cc(-c3c(-c4ccc(F)cc4)nc4c(N5CCC(O)CC5)nccn34)ccc2N1

IC50 ([6]; read-out: IC50): 0.1 nM
Structure (SMILES): O=C1Cc2cc(-c3c(-c4ccc(F)cc4)nc4c(N5CCC(F)CC5)nccn34)ccc2N1
